Laboratory results taken from ChEMBL document CHEMBL1138187, “2-(2-Thienyl)-5,6-dihydroxy-4-carboxypyrimidines as inhibitors of the hepatitis C virus NS5B polymerase: discovery, SAR, modeling, and mutagenesis” (J Med Chem, 2006).
Calls of active or inactive are those of the source. The rule behind the calls is not given here.

Experiments:
[1] = tested on: O=c1ccn([C@@H]2O[C@H](COP(=O)(O)OP(=O)(O)OP(=O)(O)O)[C@@H](O)[C@H]2O)c(=O)[nH]1; assay: Activity against HCV 1b BK NS5B deltaC55 RNA polymerase; conditions: Hepatitis C virus subtype 1b
Summary of the method: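 HCV genotype 1b BK-strain NS5B ΔC55 (residues 1-536) expressed in E. coli BL21(DE3) and purified; activity measured with a homopolymeric RNA template, assay run at pH 7.4 with Mg; IC50 is the mean of at least three independent determinations.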

[2] = target: RNA-directed RNA polymerase (Hepacivirus hominis) (UniProt O39930); assay: Inhibition of replication of HCV 1b BK RNA in Huh7 cells at 100 uM in presence of 10% fetal calf serum; format: functional, cell-based; conditions: Huh-7
Summary of the method: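 Subgenomic HCV RNA replicon in Huh-7 cells, modified Bartenschlager procedure with 10% fetal calf serum; compounds first tested at a fixed 100 µM, with EC50 determined only where inhibition exceeded 50%; values averaged over at least three independent determinations.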

[3] = target: RNA-directed RNA polymerase (Hepacivirus hominis) (UniProt O39930); assay: Inhibitory activity against HCV 1b BK NS5B deltaC55 RNA polymerase at 50 uM; conditions: Hepatitis C virus subtype 1b
Huh-7 = assay: Cytotoxicity against Huh7 cells upto 100 uM; format: functional, cell-based; conditions: Homo sapiens
[4] = target: RNA-directed RNA polymerase (Hepacivirus hominis) (UniProt O39930); assay: Inhibitory activity against HCV 1b BK NS5B deltaC55 RNA polymerase at 200 uM; conditions: Hepatitis C virus subtype 1b
[5] = tested on: O=c1ccn([C@@H]2O[C@H](COP(=O)(O)OP(=O)(O)OP(=O)(O)O)[C@@H](O)[C@H]2O)c(=O)[nH]1; assay: Activity against HCV 1b BK NS5B deltaC55-R158K mutant RNA polymerase; conditions: Hepatitis C virus subtype 1b
Summary of the method: (§1)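 HCV 1b-BK NS5B∆C55 (residues 1-536) carrying R158M or R158K, expressed in E. coli BL21(DE3) and purified. Polymerase run on a homopolymeric template RNA with UTP as substrate; IC50 and UTP Km measured in duplicate.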

[6] = tested on: O=c1ccn([C@@H]2O[C@H](COP(=O)(O)OP(=O)(O)OP(=O)(O)O)[C@@H](O)[C@H]2O)c(=O)[nH]1; assay: Activity against HCV 1b BK NS5B deltaC55-R158M mutant RNA polymerase; conditions: Hepatitis C virus subtype 1b; summary of the method: as §1

| Molecule | inhibition [2] | inhibition [3] | other results |
| --- | --- | --- | --- |
| RNA-directed RNA polymerase (Hepacivirus hominis), O39930 | – | – | Km [1]: 6 µM |
| O=C(Nc1ccsc1-c1nc(O)c(O)c(C(=O)O)n1)OCCc1ccccc1 | < 20% | – | – |
| O=C(O)c1nc(-c2ncc[nH]2)nc(O)c1O | – | 50% | – |
| O=C(NCc1ccccc1Cl)Nc1ccsc1-c1nc(O)c(O)c(C(=O)O)n1 | – | – | Activity (Huh-7): inactive |
| CCCCc1nc(O)c(O)c(C(=O)O)n1 | – | 0% | – |
| O=C(O)c1nc(-c2nccs2)nc(O)c1O | < 20% | – | – |
| CSc1nc(O)c(O)c(C(=O)O)n1 | inactive | 55% | – |
| O=C(O)c1nc(C2CCCCC2)nc(O)c1O | inactive | – | inhibition [4]: 31% |
| O=C(O)c1nc(Cc2ccccc2)nc(O)c1O | – | 24% | – |
| CS(=O)(=O)c1nc(O)c(O)c(C(=O)O)n1 | inactive | – | – |
| O=C(O)c1nc(-c2nccn2Cc2ccccc2)nc(O)c1O | – | 30% | – |
| O=C(O)c1nc(-c2cccs2)nc(O)c1O | inactive | – | – |
| RNA-directed RNA polymerase (Hepacivirus hominis) (from UniProt O39930) UNDEFINED MUTATION | – | – | Km [5]: 20 µM; Km [6]: 15 µM |
